Test results: ChEMBL document CHEMBL1125554, “Studies on pyridonecarboxylic acids. 1. Synthesis and antibacterial evaluation of 7-substituted-6-halo-4-oxo-4H-[1,3]thiazeto[3,2-a]quinoline-3-carboxylic acids” (J Med Chem, 1992)
In brackets after ≈: the same amount, converted by molar mass.

Columns and labels:
Escherichia coli = experiment: In vitro antibacterial activity against Escherichia coli NIH JC-2; format: functional
Summary of the method: (§1)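 MIC (μg/mL) by 2-fold agar dilution on Sensitivity Test agar, following the Japan Society of Chemotherapy MIC Committee method. Inocula were about 10⁶ cfu/mL. Growth was read after 20 h incubation at 37 °C.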

Klebsiella pneumoniae = experiment: In vitro antibacterial activity against Klebsiella pneumoniae K-1966; format: functional; summary of the method: as §1
Pseudomonas aeruginosa = experiment: In vitro antibacterial activity against Pseudomonas aeruginosa E-2; format: functional; summary of the method: as §1
Shigella flexneri = experiment: In vitro antibacterial activity against Shigella flexneri 2a EW-10; format: functional; summary of the method: as §1
Serratia marcescens = experiment: In vitro antibacterial activity against Serratia marcescens IFO 3736; format: functional; summary of the method: as §1
Staphylococcus aureus = experiment: In vitro antibacterial activity against Staphylococcus aureus 209P JC-1; format: functional; summary of the method: as §1
Micrococcus luteus = experiment: In vitro antibacterial activity against Micrococcus luteus ATCC 9341; format: functional; summary of the method: as §1
Mus musculus [1] = organism: Mus musculus; experiment: Compound was evaluated for oral efficacy on systemic infections in mice by Escherichia coli KC-14; format: functional
Summary of the method: (§2)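 Male ddY mice (20 ± 2 g), seven per dose group. Challenge was intraperitoneal, 0.5 mL of bacteria suspended in 5% gastric mucin: E. coli KC-14 at 4.3 × 10⁴ cfu/mL or P. aeruginosa E-2 at 2.88 × 10⁵ cfu/mL. Drug was suspended in 0.5% HPC-SL and given orally 2 h (E. coli) or 1 h (P. aeruginosa) after challenge. ED50 was calculated by Probit from 7-day survival.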

Mus musculus [2] = organism: Mus musculus; experiment: Compound was evaluated for oral Pseudomonas aeruginosa E-2; format: functional; summary of the method: as §2
[3] = Lethal dose on systemic infections in mice after oral administration; format: toxicity, organism-based; settings: mouse, in vivo
Summary of the method: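 Acute oral toxicity: the suspension was given orally in 0.5% HPC-SL to Slc:SD rats, although the section heading says mice. Males weighed 141-168 g and females 113-127 g, five per group. LD50 was determined by the method of Weil 7 days after dosing.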

[4] = Escherichia coli, read-out: MIC
[5] = Klebsiella pneumoniae, read-out: MIC
[6] = Pseudomonas aeruginosa, read-out: MIC
[7] = Shigella flexneri, read-out: MIC
[8] = Serratia marcescens, IFO 3736, read-out: MIC
[9] = Staphylococcus aureus, read-out: MIC
[10] = Micrococcus luteus, ATCC 9341, read-out: MIC

| SMILES | MIC (Escherichia coli; [4]) | MIC (Klebsiella pneumoniae; [5]) | MIC (Pseudomonas aeruginosa; [6]) | MIC (Shigella flexneri; [7]) | MIC (Serratia marcescens; [8]) | MIC (Staphylococcus aureus; [9]) | MIC (Micrococcus luteus; [10]) | ED50 (Mus musculus [1]) | ED50 (Mus musculus [2]) | MIC (Escherichia coli) | MIC (Klebsiella pneumoniae) | MIC (Pseudomonas aeruginosa) | MIC (Shigella flexneri) | MIC (Serratia marcescens) | MIC (Staphylococcus aureus) | MIC (Micrococcus luteus) | LD50 [3] |
| --- | --- | --- | --- | --- | --- | --- | --- | --- | --- | --- | --- | --- | --- | --- | --- | --- | --- |
| CN1CCN(c2cc3c(cc2F)c(=O)c(C(=O)O)c2n3C(c3ccccc3)S2)CC1 (stereo unspecified) | 0.2 µg/mL (≈ 0.47 µM) | 0.2 µg/mL (≈ 0.47 µM) | 1.56 µg/mL (≈ 3.67 µM) | 0.2 µg/mL (≈ 0.47 µM) | 0.39 µg/mL (≈ 0.917 µM) | 0.39 µg/mL (≈ 0.917 µM) | 6.25 µg/mL (≈ 14.7 µM) | – | – | – | – | – | – | – | – | – | – |
| CC1Sc2c(C(=O)O)c(=O)c3cc(F)c(N4CCN(c5ccccc5)CC4)cc3n21 (stereo unspecified) | > 100 µg/mL | > 100 µg/mL | > 100 µg/mL | > 100 µg/mL | > 100 µg/mL | 3.13 µg/mL (≈ 7.36 µM) | 12.5 µg/mL (≈ 29.4 µM) | – | – | – | – | – | – | – | – | – | – |
| CCN1CCN(c2cc3c(cc2F)c(=O)c(C(=O)O)c2n3C(C)S2)CC1 (stereo unspecified) | 0.05 µg/mL (≈ 0.132 µM) | 0.05 µg/mL (≈ 0.132 µM) | 0.78 µg/mL (≈ 2.07 µM) | 0.025 µg/mL (≈ 0.0662 µM) | 0.1 µg/mL (≈ 0.265 µM) | 0.1 µg/mL (≈ 0.265 µM) | 1.56 µg/mL (≈ 4.13 µM) | – | – | – | – | – | – | – | – | – | – |
| CC(=O)N1CCN(c2cc3c(cc2F)c(=O)c(C(=O)O)c2n3C(C)S2)CC1 (stereo unspecified) | 0.78 µg/mL (≈ 1.99 µM) | 0.39 µg/mL (≈ 0.996 µM) | 6.25 µg/mL (≈ 16 µM) | 0.39 µg/mL (≈ 0.996 µM) | 1.56 µg/mL (≈ 3.99 µM) | 0.2 µg/mL (≈ 0.511 µM) | 3.13 µg/mL (≈ 8 µM) | – | – | – | – | – | – | – | – | – | – |
| CC1Sc2c(C(=O)O)c(=O)c3cc(F)c(N4CCN(Cc5ccc(N)cc5)CC4)cc3n21 (stereo unspecified) | 0.2 µg/mL (≈ 0.44 µM) | 0.2 µg/mL (≈ 0.44 µM) | 3.13 µg/mL (≈ 6.89 µM) | 0.1 µg/mL (≈ 0.22 µM) | 1.56 µg/mL (≈ 3.43 µM) | 0.05 µg/mL (≈ 0.11 µM) | 0.39 µg/mL (≈ 0.858 µM) | – | – | – | – | – | – | – | – | – | – |
| CN1CCN(c2cc3c(cc2F)c(=O)c(C(=O)O)c2n3CS2)CC1 | 0.0125 µg/mL (≈ 0.0358 µM) | 0.025 µg/mL (≈ 0.0716 µM) | 0.39 µg/mL (≈ 1.12 µM) | 0.006 µg/mL (≈ 0.0172 µM) | 0.05 µg/mL (≈ 0.143 µM) | 0.05 µg/mL (≈ 0.143 µM) | 12.5 µg/mL (≈ 35.8 µM) | 1.77 mg/kg | 16.4 mg/kg | – | – | – | – | – | – | – | – |
| CC1Sc2c(C(=O)O)c(=O)c3cc(F)c(N4CCNC(=O)C4)cc3n21 (stereo unspecified) | 0.39 µg/mL (≈ 1.07 µM) | 0.2 µg/mL (≈ 0.55 µM) | 6.25 µg/mL (≈ 17.2 µM) | 0.1 µg/mL (≈ 0.275 µM) | 3.13 µg/mL (≈ 8.61 µM) | 0.39 µg/mL (≈ 1.07 µM) | 3.13 µg/mL (≈ 8.61 µM) | – | – | – | – | – | – | – | – | – | – |
| CC(C)N1CCN(c2cc3c(cc2F)c(=O)c(C(=O)O)c2n3C(C)S2)CC1 (stereo unspecified) | 0.2 µg/mL (≈ 0.511 µM) | 0.025 µg/mL (≈ 0.0639 µM) | 1.56 µg/mL (≈ 3.99 µM) | 0.025 µg/mL (≈ 0.0639 µM) | 0.39 µg/mL (≈ 0.996 µM) | 0.05 µg/mL (≈ 0.128 µM) | 3.13 µg/mL (≈ 8 µM) | – | – | – | – | – | – | – | – | – | – |
| CC1Sc2c(C(=O)O)c(=O)c3cc(F)c(N4CCCNCC4)cc3n21 (stereo unspecified) | 0.2 µg/mL (≈ 0.55 µM) | 0.2 µg/mL (≈ 0.55 µM) | 3.13 µg/mL (≈ 8.61 µM) | 0.1 µg/mL (≈ 0.275 µM) | 0.39 µg/mL (≈ 1.07 µM) | 0.1 µg/mL (≈ 0.275 µM) | 3.13 µg/mL (≈ 8.61 µM) | – | – | – | – | – | – | – | – | – | – |
| CC1Sc2c(C(=O)O)c(=O)c3cc(F)c(N4CCCC4)cc3n21 (stereo unspecified) | 0.2 µg/mL (≈ 0.598 µM) | 0.1 µg/mL (≈ 0.299 µM) | 0.39 µg/mL (≈ 1.17 µM) | 0.1 µg/mL (≈ 0.299 µM) | 0.78 µg/mL (≈ 2.33 µM) | 0.05 µg/mL (≈ 0.15 µM) | 0.78 µg/mL (≈ 2.33 µM) | – | – | – | – | – | – | – | – | – | – |
| O=C(O)c1c2n(c3cc(N4CCNCC4)c(Cl)cc3c1=O)CS2 | 0.39 µg/mL (≈ 1.11 µM) | 0.2 µg/mL (≈ 0.568 µM) | 6.25 µg/mL (≈ 17.8 µM) | 0.1 µg/mL (≈ 0.284 µM) | 0.2 µg/mL (≈ 0.568 µM) | 0.2 µg/mL (≈ 0.568 µM) | 6.25 µg/mL (≈ 17.8 µM) | – | – | – | – | – | – | – | – | – | – |
| CC1Sc2c(C(=O)O)c(=O)c3cc(F)c(N4CCSCC4)cc3n21 (stereo unspecified) | 0.2 µg/mL (≈ 0.546 µM) | 0.2 µg/mL (≈ 0.546 µM) | 0.39 µg/mL (≈ 1.06 µM) | 0.1 µg/mL (≈ 0.273 µM) | 0.39 µg/mL (≈ 1.06 µM) | 0.025 µg/mL (≈ 0.0682 µM) | 0.78 µg/mL (≈ 2.13 µM) | – | – | – | – | – | – | – | – | – | – |
| CC1Sc2c(C(=O)O)c(=O)c3cc(F)c(N4CCNCC4)cc3n21 (stereo in doubt; 29a) [ULIFLOXACIN] | – | – | – | – | – | – | – | – | – | 0.0125 µg/mL (≈ 0.0358 µM) | 0.006 µg/mL (≈ 0.0172 µM) | 0.2 µg/mL (≈ 0.572 µM) | 0.006 µg/mL (≈ 0.0172 µM) | 0.05 µg/mL (≈ 0.143 µM) | 0.05 µg/mL (≈ 0.143 µM) | 0.78 µg/mL (≈ 2.23 µM) | – |
| CC1Sc2c(C(=O)O)c(=O)c3cc(F)c(N4CCNCC4)cc3n21 (stereo in doubt; 29l) [ULIFLOXACIN] | – | – | – | – | – | – | – | – | – | 0.78 µg/mL (≈ 2.23 µM) | 0.39 µg/mL (≈ 1.12 µM) | 1.56 µg/mL (≈ 4.46 µM) | 0.78 µg/mL (≈ 2.23 µM) | 3.13 µg/mL (≈ 8.96 µM) | 0.2 µg/mL (≈ 0.572 µM) | 3.13 µg/mL (≈ 8.96 µM) | – |
| O=C(O)c1cn(C2CC2)c2cc(N3CCNCC3)c(F)cc2c1=O [CIPROFLOXACIN] | 0.0125 µg/mL (≈ 0.0377 µM) | 0.006 µg/mL (≈ 0.0181 µM) | 0.2 µg/mL (≈ 0.604 µM) | 0.006 µg/mL (≈ 0.0181 µM) | 0.1 µg/mL (≈ 0.302 µM) | 0.1 µg/mL (≈ 0.302 µM) | 1.56 µg/mL (≈ 4.71 µM) | 0.45 mg/kg | 9.01 mg/kg | – | – | – | – | – | – | – | – |
| CC1COc2c(N3CCN(C)CC3)c(F)cc3c(=O)c(C(=O)O)cn1c23 (stereo unspecified) [OFLOXACIN] | 0.1 µg/mL (≈ 0.277 µM) | 0.025 µg/mL (≈ 0.0692 µM) | 1.56 µg/mL (≈ 4.32 µM) | 0.1 µg/mL (≈ 0.277 µM) | 0.39 µg/mL (≈ 1.08 µM) | 0.39 µg/mL (≈ 1.08 µM) | 3.13 µg/mL (≈ 8.66 µM) | 0.55 mg/kg | 23 mg/kg | – | – | – | – | – | – | – | – |
| Cc1oc(=O)oc1CN1CCN(c2cc3c(cc2F)c(=O)c(C(=O)O)c2n3C(C)S2)CC1 (stereo unspecified) [PRULIFLOXACIN] | – | – | – | – | – | – | – | 0.35 mg/kg | 8.02 mg/kg | – | – | – | – | – | – | – | > 500 mg/kg |
